DAGLB inh = DAGLB lipase inhibitors, primary screen, biochemical, fluorescence, HTS; HEK293T DAGLB membrane lysate, EnzChek fluorogenic substrate; inhibition, % at 5.17 µM; 340,000 compounds, 0.059% hits; AID 504411, 2011; in the data active means inhibition above about 34%;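 further: 0% = enzyme with vehicle and 100% = wells lacking enzyme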
Tn6 DDE FP = inhibitors of Tn6 peptide binding to fibrin DD(E), primary screen, biochemical, fluorescence polarization, human fibrin, Tn6 probe; Fibrinogen beta chain (Homo sapiens), P02675; Fibrin DD(E) TRITC-Tn6 fluorescence polarization displacement; inhibition, % at 8.3 µM; 370,000 compounds, 0.21% hits; AID 720509, 2013;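 active means inhibition above a per-campaign cutoff: mean of compounds within control limits plus 3 SD, cut at about 15% in these data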;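 further: 0% = median of all compound wells on the plate and 100% = blocking peptide control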
Target sequence (P02675 whole entry, looked up): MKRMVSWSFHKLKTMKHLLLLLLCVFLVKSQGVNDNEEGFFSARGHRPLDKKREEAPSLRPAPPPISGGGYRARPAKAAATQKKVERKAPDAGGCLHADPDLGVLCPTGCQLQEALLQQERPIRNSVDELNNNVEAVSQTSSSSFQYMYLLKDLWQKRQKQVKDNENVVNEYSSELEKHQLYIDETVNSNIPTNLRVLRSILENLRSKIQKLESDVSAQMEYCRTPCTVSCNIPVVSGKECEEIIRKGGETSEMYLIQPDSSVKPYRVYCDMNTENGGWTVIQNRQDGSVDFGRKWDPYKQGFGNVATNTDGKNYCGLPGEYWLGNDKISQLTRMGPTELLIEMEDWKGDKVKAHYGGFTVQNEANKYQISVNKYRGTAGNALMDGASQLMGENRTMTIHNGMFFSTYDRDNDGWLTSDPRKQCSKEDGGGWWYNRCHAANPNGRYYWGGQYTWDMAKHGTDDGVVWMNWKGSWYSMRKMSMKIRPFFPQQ
PolyA inhibitor = polyadenylation inhibitors in yeast reporter cells, primary screen, luminescence, S. cerevisiae; S. cerevisiae SKY197-pL101 polyadenylation reporter, beta-gal luminescence; efflux-impaired pdr1/pdr3 knockout yeast; score 100 = 6 SD above DMSO; activity score, % at 12 µM; 300,000 compounds, 0.02% hits;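 active means lowest replicate activity score at least 50, where 100 means six control SD above control mean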;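 further: yeast exposed to compound for 9 h at 30 °C; higher score means more reporter readthrough which indicates perturbed polyadenylation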
SKN-1 inh = suppressors of acrylamide-induced Pgst-4::GFP reporter in worms, primary screen, SKN-1 inhibitor project, whole organism, uHTS, GFP/RFP fluorescence ratio, strain VP596; C. elegans VP596 Pgst-4::GFP/RFP ratio, 24 h; inhibition, % at 21.8 µM; 360,000 compounds, 0.49% hits; AID 624304, 2012;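 active means interference check ratio from 0.5 to 1.5 plus GFP to RFP signal ratio inhibition reaching or exceeding a fixed threshold, cut at about 30% in these data, passing the limit was not always enough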
MT1-MMP act inh = blockers of MT1-MMP proenzyme processing, primary screen, HT1080 RFP-PRO-GFP cells, GFP/RFP fluorescence; Matrix metalloproteinase-14 (Homo sapiens), P50281; GFP/RFP ratio fluorescence, overnight; percent of plate control window, DMSO zero; GFP/RFP ratio change, % at 20 µM; 360,000 compounds, 0.061% hits;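 active means GFP/RFP ratio change of at least 30% with cell ATP level not reduced by more than half and red fluorescence within 50% of control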
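Assay system: HT1080 cells carrying an RFP-PRO-GFP reporter | Dosing: Single dose of 20 µM compound, 1% DMSO final | Incubation: Cells overnight before dosing, compound overnight, 37 °C, 5% CO2 | Evaluation: GFP/RFP fluorescence ratio | Control set: DMSO and RFP-L50D-GFP cell wells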
Tn7 DDE FP = inhibitors of Tn7 peptide binding to fibrin DD(E), primary screen, biochemical, fluorescence polarization, human fibrin, Tn7 probe; Fibrinogen beta chain (Homo sapiens), P02675; FP displacement of FITC-Tn7 peptide from fibrin DD(E); 0% = median of compound wells per plate; inhibition, % at 8.3 µM; 370,000 compounds, 0.13% hits;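 active means inhibition above the mean of compounds falling within the control limits plus 3 SD of them, cut at about 14% in these data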;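 further: 0% = plate median of compound wells and 100% = 10 µM Aha-Tn7 peptide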
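System: human fibrin DD(E); quantity: Fibrin-DD(E) at 2 µM final; also added: fluorescent Tn7 probe at 0.1 µM; compound dosing: single nominal test concentration of 8.3 µM per compound; schedule: 10 min preincubation, 3 h with tracer, room temperature; detection: fluorescence polarization of the labelled Tn7 tracer; repeats: one replicate per compound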
MT1-MMP conf = MT1-MMP activation inhibitors, hit retest, confirmation, single concentration, fluorescence, HT1080 RFP-PRO-GFP cells; shares compounds with MT1-MMP act inh; GFP and RFP fluorescence ratio, overnight; inhibition, % at 20 µM; 200 compounds, 10% hits;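 active means inhibition of at least 50% in the primary cell screen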
* marks the source's active call; other numbers are inactive results; x = no result given. In the library only some 0.9% were active in any assay of this set; here they are far more common.

SMILES | DAGLB inh | Tn6 DDE FP | PolyA inhibitor | SKN-1 inh | MT1-MMP act inh | Tn7 DDE FP | MT1-MMP conf
Cc1cc2cc(CNC(=S)NCc3ccccc3)ccc2n1C | 9 | 3 | -23 | 36* | 46* | -4 | 8
COc1ccc(CN2C(NC(=O)OCc3ccccc3)=NC3=CC(C)(C)n4c(=O)n(-c5ccccc5)c(=O)n4C32)c(OC)c1 (centres undefined) | x | -2 | x | x | x | -3 | x
Cc1[nH]n(-c2ccccc2)c(=O)c1N=Nc1nccs1 | 18 | -1 | 13 | 29 | 32* | -2 | 27
C=CCN1C(=O)[C@H](CC(=O)N2CCCCC2)[C@@]2(C(=O)OCC)CCCC=C12 | x | 3 | x | x | x | 9 | x
CSC1=NSC2=NC(=O)/C(=C\c3cccs3)C(=N)N12 | 8 | -2 | -3 | 7 | 35* | -4 | 30
COC(=O)CCC(=O)OC1(C)C(=O)C=C2C=C(C3CC3)N(C3CCCCC3)C=C2C1=O (centres undefined) | 0 | -4 | -13 | 13 | -1 | -4 | x
Cc1[nH]c(=O)c(C#N)c2c1COC(C)(C)C2 | 3 | x | 20 | -4 | 1 | x | x
N/C(=N\OC(=O)c1ccc2c(c1)OCO2)c1ccc(Cl)cc1 | -2 | -1 | 8 | 5 | 4 | 2 | x
COc1ccccc1NC(=S)NCc1ccc2c(c1)cc(C)n2C | 6 | 2 | -29 | 29 | 41* | -1 | 4
N#Cc1ccc(NC(=O)OC2CC3CC2[C@H]2CCCCN2[C@H]3Cc2ccccc2)cc1 (some centres undefined) | x | -3 | x | x | x | -1 | x
COC(=O)[C@]12C[C@H](CC(=O)NCc3ccc(C)o3)C(=O)N(Cc3ccco3)C1=C[C@H](C(C)C)O[C@@H]2C1CC1 | x | -13 | x | x | x | -4 | x
Cc1ccc(-c2nnc(-c3ccccc3Br)o2)cc1 | -19 | 2 | 1 | -9 | 1 | -5 | x
COC(=O)c1[nH]c2ccccc2c1NC(=O)C(C)N1CCN(C(=O)c2ccco2)CC1 (centres undefined) | 0 | -11 | 11 | 7 | 1 | -5 | x
COc1ccc(C)cc1N=Nc1ccc(O)c2ncccc12 | 28 | 1 | -21 | 4 | 31* | -2 | 34
COc1cc(CNC2CCCC2)cc(Cl)c1OCc1ccccc1Cl | 0 | x | -5 | 17 | -15 | x | x
O=C(Nc1ccc(Cl)cn1)Nc1ccccc1F | 0 | -5 | -11 | 12 | -2 | -4 | x
CC(C)(C)C(=O)NC1CCCCN(Cc2cccc(C(F)(F)F)c2)C1=O (centres undefined) | x | 6 | x | x | x | 0 | x
CSc1nnc(Cc2ccc3c(c2)OCO3)o1 | 2 | 1 | 25 | 14 | -2 | 3 | x
CCNc1c2c3c(cccc3n(C)c1=O)C(=O)c1ccccc1-2 | x | x | -9 | x | x | x | x
O=C(N/N=C/C1CC=CCC1)c1cc2ccccc2cc1O (centres undefined) | -7 | 2 | -8 | -1 | 35* | 1 | 4
CN(C)/C=C/c1oc2ccc(O)cc2c1[N+](=O)[O-] | 23 | -15 | -28 | 28 | 58* | 1 | 51*
Nc1nc(Nc2cccc(F)c2)nc2ccccc12 | -1 | -8 | 13 | 2 | 35* | 0 | 25
COc1cccc2[nH]c3c(N4CCCCC4)ncnc3c12 | 2 | -2 | -23 | 17 | 32* | 0 | 6
CC(NCc1ccco1)C(=O)N1CCCN(C)CC1 (centres undefined) | x | 7 | x | x | x | 0 | x
Cc1c(C(=O)O)c(O)cc2c1C(=O)c1c(O)c([C@@H]3O[C@H](CO)[C@@H](O)[C@H](O)[C@H]3O)c(O)c(O)c1C2=O | 2 | 18* | x | 70 | 50* | 7 | 41
SMILES | DAGLB inh | Tn6 DDE FP | PolyA inhibitor | SKN-1 inh | MT1-MMP act inh | Tn7 DDE FP | MT1-MMP conf
CCc1ccc(CCNC(=O)OC2CCC23CCC(c2ccccc2)CC3)cc1 (centres undefined) | x | 1 | x | x | x | 0 | x
CN1/C(=C/C=C/c2n(C)c3cc([N+](=O)[O-])c([N+](=O)[O-])cc3[n+]2C)C(C)(C)c2ccccc21 | 19 | -6 | x | 57* | 97* | -3 | 94*
O=[N+]([O-])c1cc(Br)c(O)c(C=Nc2ccc(N3CCOCC3)cc2)c1 | 11 | 13 | -48 | 4 | 40* | 3 | 4
O=C(O)c1ccc([N+](=O)[O-])c2c1C(=O)c1ccccc1C2=O | 0 | -4 | -5 | 0 | 6 | 4 | x
Cc1c(C(=O)OCC(=O)NCC2CCCO2)oc2ccccc12 (centres undefined) | -1 | 4 | x | 3 | 33* | 4 | 3
CC(C)CNC(=O)OCc1cn(Cc2ccc(Cl)cc2)nn1 | x | 3 | x | x | x | 6 | x
COc1ccccc1C(=O)NC(=S)/C=C1/N(C)c2ccccc2C1(C)C | 27 | 3 | -10 | 75 | 55* | 1 | 31
COc1cc(-c2cc(=O)c3c(O)c(OC)c(OC)cc3o2)cc(OC)c1O | 0 | -14 | 7 | 8 | 31* | 7 | 35
N#CCCN1CCCc2cc(N=Nc3ccc(C(F)(F)F)cc3)ccc21 | x | -6 | 3 | 8 | 32* | -3 | 28
NS(=O)(=O)c1ccc(NC(=S)NCCc2ccccc2)cc1 | 0 | -1 | 11 | 8 | 4 | -4 | x
O=[N+]([O-])c1ccc(N2CCCCC2)s1 | 4 | -2 | -16 | 30 | 32* | 2 | 22
C/C(=N\Nc1nc2ccccc2[nH]1)c1ccc([N+](=O)[O-])cc1 | 12 | 0 | -5 | 6 | 51* | 0 | 21
CN1C2=CC=CC=CC2=[N+](C)C12C=CC(=[N+]([O-])[O-])C=C2[N+](=O)[O-] (centres undefined) | 10 | -6 | -22 | 12 | 39* | -7 | 31
CC1CCN(C(=O)c2ccc3c(c2NCCO)C(=O)c2ccccc2C3=O)CC1 | 32 | 1 | -18 | 11 | 31* | -10 | 28

Bioassay records from PubChem.
